# Results as given in ChEMBL document CHEMBL4706775, “Discovery of Arylsulfonamide Na1.7 Inhibitors: IVIVC, MPO Methods, and Optimization of Selectivity Profile” (ACS Med Chem Lett, 2021).
# Assays:
# [1] = Intrinsic Clearance in dog; type: ADME, Canis lupus familiaris
# [2] = tested on: Mus musculus; test: Analgesic activity against formalin-induced nociception in po dosed C57BL/6J mouse pretreated with compound for 15 mins followed by formalin challenge and measured after […]; type: functional, organism-based
# [3] = Selectivity ratio of IC50 for human Nav 1.6 alpha expressed in HEK293 cells to IC50 for human Nav 1.7 alpha expressed in HEK293 cells
# [4] = Intrinsic Clearance in rhesus monkey; type: ADME, Macaca mulatta
# [5] = tested on: P-glycoprotein; test: Substrate activity at rat p-glycoprotein assessed as efflux ratio of permeability across basal to apical membrane over apical to basal membrane; type: ADME; conditions: not told
# [6] = Drug concentration in mouse CSF at 100 mg/kg, po measured after 1.25 hrs; type: ADME, organism-based, Cerebrospinal fluid; conditions: read-out: Ct
# [7] = Half life in rat; type: ADME; conditions: in vivo
# [8] = Selectivity ratio of IC50 for human Nav 1.5 expressed in HEK293 cells to IC50 for human Nav 1.7 alpha expressed in HEK293 cells
# [9] = Half life in rhesus monkey; type: ADME, Macaca mulatta; conditions: in vivo
# [10] = Inhibition of rhesus monkey Nav1.7 alpha expressed in HEK293 cells; type: cell-based, Macaca mulatta
# [11] = Volume of distribution at steady state in rhesus monkey; type: ADME, Macaca mulatta; conditions: in vivo, read-out: Vdss
# [12] = Drug concentration in plasma of formalin-induced C57BL/6 mouse model of formalin-induced pain at 30 mg/kg, po pretreated with compound for 15 mins followed by formalin challenge and measured after […]; type: ADME, organism-based
# [13] = Protein binding in human plasma; type: ADME, cell-free; conditions: read-out: PPB (converted)
# [14] = Volume of distribution at steady state in dog; type: ADME, Canis lupus familiaris; conditions: in vivo, read-out: Vdss
# [15] = molecular target: Cytochrome P450 2C9 (Homo sapiens, UniProt P11712); test: Inhibition of CYP2C9 (unknown origin); type: ADME
# [16] = Dissociation constant, pKa of the amine compound; type: physicochemical
# [17] = molecular target: Sodium channel protein type 9 subunit alpha (Homo sapiens, UniProt Q15858); test: Inhibition of human Nav1.7 alpha expressed in HEK293 cells incubated for 5 mins with 6 consecutive train pulses to -10 mV at 0.1 Hz and holding potential of -65 mV by Qube-automated patch clamp assay; type: cell-based
# [18] = Half life in dog; type: ADME, Canis lupus familiaris; conditions: in vivo
# [19] = Clearance in dog; type: ADME, Canis lupus familiaris; conditions: in vivo
# [20] = Clearance in rhesus monkey; type: ADME, Macaca mulatta; conditions: in vivo
# [21] = Clearance in rat; type: ADME; conditions: in vivo
# [22] = molecular target: Nav1.5 (Homo sapiens, UniProt Q14524); test: Inhibition of human Nav1.5 alpha expressed in HEK293 cells expressed in HEK293 cells incubated for 5 mins with 6 consecutive train pulses to -10 mV at 0.1 Hz and holding potential of -65 mV by Qube-automated patch clamp assay; type: ADME, cell-based; conditions: HEK293 cells expressing human Nav1.5 alpha
# [23] = molecular target: Cytochrome P450 3A4 (Homo sapiens, UniProt P08684); test: Inhibition of CYP3A4 (unknown origin); type: ADME
# [24] = tested on: P-glycoprotein; test: Substrate activity at human p-glycoprotein assessed as efflux ratio of permeability across basal to apical membrane over apical to basal membrane; type: ADME; conditions: not told
# [25] = Volume of distribution at steady state in rat; type: ADME; conditions: in vivo, read-out: Vdss
# [26] = molecular target: T1, Nuclear receptor subfamily 1 group I member 2 (Homo sapiens, UniProt O75469); test: Activation of PXR (unknown origin); type: ADME
# T1 sequence (O75469 whole entry): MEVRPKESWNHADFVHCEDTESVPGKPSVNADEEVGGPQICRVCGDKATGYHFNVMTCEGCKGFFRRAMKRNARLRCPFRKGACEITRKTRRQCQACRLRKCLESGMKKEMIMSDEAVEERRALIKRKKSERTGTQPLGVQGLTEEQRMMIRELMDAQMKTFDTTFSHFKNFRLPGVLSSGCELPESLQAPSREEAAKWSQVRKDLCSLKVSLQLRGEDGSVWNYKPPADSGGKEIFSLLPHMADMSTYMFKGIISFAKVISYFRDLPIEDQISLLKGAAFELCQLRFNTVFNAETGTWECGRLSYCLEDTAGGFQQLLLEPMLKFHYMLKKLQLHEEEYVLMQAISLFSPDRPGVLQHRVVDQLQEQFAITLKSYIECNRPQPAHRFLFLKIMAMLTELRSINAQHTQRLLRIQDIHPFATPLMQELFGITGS
# [27] = molecular target: Cytochrome P450 2D6 (Homo sapiens, UniProt P10635); test: Inhibition of […] (unknown origin); type: ADME
# [28] = Kinetic solubility of compound at pH 2 by HPLC analysis; type: physicochemical; conditions: buffer, read-out: Kinetic_solubility
# [29] = Drug concentration in mouse plasma at 100 mg/kg, po measured after 1.25 hrs; type: ADME, organism-based
# [30] = Unbound plasma concentration in rhesus monkey at 19.2 mg/kg; type: ADME, organism-based, Macaca mulatta; conditions: in vivo
# Summary of the method: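 Anesthetized rhesus monkeys, n = 4, imaged by olfactory-bulb fMRI over 2 h; IV infusion in 30% Captisol (~8 mL/animal) started at 1 h and continued for 1 h; unbound plasma concentration determined alongside olfactory inhibition.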
# [31] = Drug concentration in mouse brain at 100 mg/kg, po measured after 1.25 hrs; type: ADME, organism-based; conditions: read-out: Ct
# [32] = organism: Mus musculus; test: Analgesic activity in mouse models of formalin-induced nociception assessed as reduction in paw pain; type: functional
# [33] = molecular target: Sodium channel protein type 8 subunit alpha (Homo sapiens, UniProt Q9UQD0); test: Inhibition of human Nav1.6 alpha expressed in HEK293 cells incubated for 5 mins with 6 consecutive train pulses to -10 mV at 0.1 Hz and holding potential of -65 mV by Qube-automated patch clamp assay; type: ADME, cell-based
# [34] = Oral bioavailability in dog; type: ADME, organism-based, Canis lupus familiaris; conditions: in vivo
# [35] = tested on: Mus musculus; test: Reversal of formalin-induced nociception in po dosed C57BL/6 mouse pretreated with compound for 15 mins followed by formalin challenge and measured after 20 to 35 mins; type: functional; conditions: time min <=75
# Summary of the method: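 C57BL/6 mice given compound orally at three dose levels or vehicle (10% Tween 80, 5 mL/kg) 15 min before formalin injection; nociceptive behaviors scored in phase 1 and phase 2; N = 8/group; within-subject ANOVA and 1-sample t test versus vehicle.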
# [36] = Protein binding in mouse plasma; type: ADME, cell-free; conditions: read-out: PPB (converted)
# [37] = Protein binding in rhesus monkey plasma; type: ADME, cell-free, Macaca mulatta; conditions: read-out: PPB (converted)
# [38] = Oral bioavailability in rat; type: ADME, organism-based; conditions: in vivo
# [39] = Drug concentration in plasma of formalin-induced C57BL/6 mouse model of formalin-induced pain at 300 mg/kg, po pretreated with compound for 15 mins followed by formalin challenge and measured after […]; type: ADME, organism-based
# [40] = Kinetic solubility of compound at pH 7 by HPLC analysis; type: physicochemical; conditions: buffer, read-out: Kinetic_solubility
# [41] = Oral bioavailability in rhesus monkey; type: ADME, organism-based, Macaca mulatta; conditions: in vivo
# [42] = Apparent permeability in MDCK cells by Monolayer assay; type: ADME, cell-based, Canis lupus familiaris; conditions: dog
# [43] = Drug concentration in plasma of formalin-induced C57BL/6 mouse model of formalin-induced pain at 100 mg/kg, po pretreated with compound for 15 mins followed by formalin challenge and measured after […]; type: ADME, organism-based
# [44] = Distribution coefficient, log D of the compound by MSD HPLC analysis; type: physicochemical; conditions: octanol/water
# [45] = Dissociation constant, pKa of the sulfonamide compound; type: physicochemical
# [46] = molecular target: T2, PXR (Homo sapiens, UniProt O75469); test: Activation of PXR (unknown origin) relative to control; type: ADME
# T2 sequence (O75469 whole entry): T1 sequence (O75469 whole entry)
# [47] = Intrinsic clearance in rat at 0.05 mg/kg, iv administered as cassette dose or 2 mg/kg, iv administered as single dose; conditions: in vivo
# Chain of Sodium channel protein type 8 subunit alpha (Q9UQD0 whole entry): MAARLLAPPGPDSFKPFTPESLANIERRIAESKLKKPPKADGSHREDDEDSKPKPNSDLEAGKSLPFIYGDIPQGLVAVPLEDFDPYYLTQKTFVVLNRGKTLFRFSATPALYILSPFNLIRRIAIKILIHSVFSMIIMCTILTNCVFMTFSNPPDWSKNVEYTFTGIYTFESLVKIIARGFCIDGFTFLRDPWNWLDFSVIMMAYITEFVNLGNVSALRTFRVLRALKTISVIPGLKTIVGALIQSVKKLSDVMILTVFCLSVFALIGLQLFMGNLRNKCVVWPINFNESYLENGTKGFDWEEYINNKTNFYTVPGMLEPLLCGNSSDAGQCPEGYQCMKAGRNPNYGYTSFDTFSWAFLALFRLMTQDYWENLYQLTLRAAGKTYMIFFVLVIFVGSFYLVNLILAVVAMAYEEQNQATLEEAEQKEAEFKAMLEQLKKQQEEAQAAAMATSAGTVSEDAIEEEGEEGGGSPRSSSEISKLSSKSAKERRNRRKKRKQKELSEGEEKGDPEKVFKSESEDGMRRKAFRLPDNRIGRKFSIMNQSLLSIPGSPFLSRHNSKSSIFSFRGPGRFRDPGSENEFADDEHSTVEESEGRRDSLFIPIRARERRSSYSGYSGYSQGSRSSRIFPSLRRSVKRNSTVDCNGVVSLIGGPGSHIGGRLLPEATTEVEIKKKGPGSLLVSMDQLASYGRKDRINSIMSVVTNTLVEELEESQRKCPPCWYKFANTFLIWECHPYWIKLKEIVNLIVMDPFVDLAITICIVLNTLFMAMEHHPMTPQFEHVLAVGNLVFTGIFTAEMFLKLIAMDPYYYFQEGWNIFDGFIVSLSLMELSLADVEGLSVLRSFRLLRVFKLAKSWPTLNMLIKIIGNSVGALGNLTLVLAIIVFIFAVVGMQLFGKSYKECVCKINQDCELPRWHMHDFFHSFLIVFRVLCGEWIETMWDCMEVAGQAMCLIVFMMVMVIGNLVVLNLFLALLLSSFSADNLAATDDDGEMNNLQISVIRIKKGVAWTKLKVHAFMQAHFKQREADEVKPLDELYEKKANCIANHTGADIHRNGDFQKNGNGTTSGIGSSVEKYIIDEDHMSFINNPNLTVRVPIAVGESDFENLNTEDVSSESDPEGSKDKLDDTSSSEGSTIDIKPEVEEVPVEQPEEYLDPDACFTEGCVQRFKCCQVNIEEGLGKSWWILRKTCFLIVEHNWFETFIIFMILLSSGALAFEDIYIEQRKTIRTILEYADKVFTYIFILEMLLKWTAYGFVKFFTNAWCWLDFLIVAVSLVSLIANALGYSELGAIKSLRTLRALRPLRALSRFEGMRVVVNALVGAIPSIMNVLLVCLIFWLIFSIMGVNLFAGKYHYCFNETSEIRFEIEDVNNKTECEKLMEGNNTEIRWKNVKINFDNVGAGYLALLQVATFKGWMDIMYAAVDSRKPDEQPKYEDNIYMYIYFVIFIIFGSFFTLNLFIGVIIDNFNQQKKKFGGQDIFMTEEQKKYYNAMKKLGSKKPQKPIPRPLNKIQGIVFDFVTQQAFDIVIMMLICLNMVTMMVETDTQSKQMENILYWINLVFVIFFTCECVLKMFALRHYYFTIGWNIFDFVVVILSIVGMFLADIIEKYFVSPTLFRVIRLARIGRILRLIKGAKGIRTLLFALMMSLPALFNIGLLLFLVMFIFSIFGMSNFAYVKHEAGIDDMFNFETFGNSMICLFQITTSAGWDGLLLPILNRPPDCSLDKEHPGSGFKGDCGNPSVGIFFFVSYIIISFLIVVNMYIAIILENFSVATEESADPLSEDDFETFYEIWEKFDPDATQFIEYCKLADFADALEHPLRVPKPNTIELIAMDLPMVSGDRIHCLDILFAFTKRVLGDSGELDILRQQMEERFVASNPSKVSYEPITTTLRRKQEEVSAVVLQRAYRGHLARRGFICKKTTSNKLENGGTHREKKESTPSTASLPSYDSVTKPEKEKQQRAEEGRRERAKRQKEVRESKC
# Chain of Sodium channel protein type 9 subunit alpha (Q15858 whole entry): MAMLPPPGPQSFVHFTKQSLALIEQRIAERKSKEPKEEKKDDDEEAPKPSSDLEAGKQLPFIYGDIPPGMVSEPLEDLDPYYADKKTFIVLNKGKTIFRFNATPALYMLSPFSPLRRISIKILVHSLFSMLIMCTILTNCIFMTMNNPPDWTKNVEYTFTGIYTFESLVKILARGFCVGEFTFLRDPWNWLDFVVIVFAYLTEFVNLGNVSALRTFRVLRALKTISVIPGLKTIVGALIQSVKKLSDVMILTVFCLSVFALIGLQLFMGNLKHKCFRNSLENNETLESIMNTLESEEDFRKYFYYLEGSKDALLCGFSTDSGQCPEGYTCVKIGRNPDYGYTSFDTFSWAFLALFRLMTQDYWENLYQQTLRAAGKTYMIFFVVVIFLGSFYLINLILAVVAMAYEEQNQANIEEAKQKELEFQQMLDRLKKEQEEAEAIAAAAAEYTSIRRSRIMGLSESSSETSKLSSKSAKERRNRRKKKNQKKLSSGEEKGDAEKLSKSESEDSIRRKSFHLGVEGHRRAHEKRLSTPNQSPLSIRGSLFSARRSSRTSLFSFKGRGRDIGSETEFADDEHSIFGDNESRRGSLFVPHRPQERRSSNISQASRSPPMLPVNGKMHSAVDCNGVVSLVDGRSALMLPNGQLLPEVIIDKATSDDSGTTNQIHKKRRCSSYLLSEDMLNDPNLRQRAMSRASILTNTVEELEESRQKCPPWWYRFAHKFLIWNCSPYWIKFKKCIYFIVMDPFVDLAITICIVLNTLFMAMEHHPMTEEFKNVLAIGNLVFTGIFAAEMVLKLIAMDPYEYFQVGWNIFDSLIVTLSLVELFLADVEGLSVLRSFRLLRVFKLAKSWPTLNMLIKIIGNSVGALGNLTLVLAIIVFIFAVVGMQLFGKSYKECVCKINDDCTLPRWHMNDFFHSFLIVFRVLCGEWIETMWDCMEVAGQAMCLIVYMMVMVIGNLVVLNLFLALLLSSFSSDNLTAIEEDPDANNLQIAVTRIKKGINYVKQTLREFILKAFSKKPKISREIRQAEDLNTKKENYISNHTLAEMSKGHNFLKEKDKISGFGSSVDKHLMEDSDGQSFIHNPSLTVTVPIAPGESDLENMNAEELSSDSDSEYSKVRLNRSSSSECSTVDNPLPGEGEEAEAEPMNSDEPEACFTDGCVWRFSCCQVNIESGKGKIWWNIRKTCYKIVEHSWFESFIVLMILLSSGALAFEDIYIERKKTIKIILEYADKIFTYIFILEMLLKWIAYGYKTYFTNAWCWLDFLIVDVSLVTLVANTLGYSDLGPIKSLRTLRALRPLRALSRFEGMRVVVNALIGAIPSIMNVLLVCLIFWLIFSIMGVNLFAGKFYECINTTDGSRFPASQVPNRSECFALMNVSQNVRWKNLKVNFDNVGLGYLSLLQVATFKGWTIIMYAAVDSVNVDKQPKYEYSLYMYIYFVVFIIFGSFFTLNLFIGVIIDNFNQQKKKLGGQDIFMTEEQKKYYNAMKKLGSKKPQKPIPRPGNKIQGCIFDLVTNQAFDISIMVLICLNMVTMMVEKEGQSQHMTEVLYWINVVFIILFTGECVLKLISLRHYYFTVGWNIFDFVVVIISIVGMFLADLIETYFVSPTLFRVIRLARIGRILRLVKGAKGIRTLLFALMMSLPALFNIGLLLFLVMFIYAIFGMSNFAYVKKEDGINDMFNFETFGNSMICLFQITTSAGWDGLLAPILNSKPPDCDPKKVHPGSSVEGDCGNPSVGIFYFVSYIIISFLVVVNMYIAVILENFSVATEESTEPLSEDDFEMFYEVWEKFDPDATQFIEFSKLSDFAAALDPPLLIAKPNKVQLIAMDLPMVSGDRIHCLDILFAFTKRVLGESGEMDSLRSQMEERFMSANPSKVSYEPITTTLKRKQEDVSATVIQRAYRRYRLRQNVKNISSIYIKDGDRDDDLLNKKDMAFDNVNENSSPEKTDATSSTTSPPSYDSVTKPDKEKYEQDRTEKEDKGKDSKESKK
# Chain of Cytochrome P450 2D6 (P10635 whole entry): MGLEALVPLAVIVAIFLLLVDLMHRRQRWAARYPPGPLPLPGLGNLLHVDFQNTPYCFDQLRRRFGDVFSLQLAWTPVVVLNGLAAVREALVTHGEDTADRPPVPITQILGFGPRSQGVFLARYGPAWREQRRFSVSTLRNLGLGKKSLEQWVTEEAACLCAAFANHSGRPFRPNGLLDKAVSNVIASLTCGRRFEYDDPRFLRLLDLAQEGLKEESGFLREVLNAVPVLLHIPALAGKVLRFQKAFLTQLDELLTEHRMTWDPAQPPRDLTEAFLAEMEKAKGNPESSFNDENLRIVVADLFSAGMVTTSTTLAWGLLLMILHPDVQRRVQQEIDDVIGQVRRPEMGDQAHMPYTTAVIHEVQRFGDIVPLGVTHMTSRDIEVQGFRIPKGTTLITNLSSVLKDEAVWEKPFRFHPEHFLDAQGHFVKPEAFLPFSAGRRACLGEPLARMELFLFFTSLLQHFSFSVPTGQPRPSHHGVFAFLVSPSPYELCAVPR
# Chain of Cytochrome P450 3A4 (P08684 whole entry): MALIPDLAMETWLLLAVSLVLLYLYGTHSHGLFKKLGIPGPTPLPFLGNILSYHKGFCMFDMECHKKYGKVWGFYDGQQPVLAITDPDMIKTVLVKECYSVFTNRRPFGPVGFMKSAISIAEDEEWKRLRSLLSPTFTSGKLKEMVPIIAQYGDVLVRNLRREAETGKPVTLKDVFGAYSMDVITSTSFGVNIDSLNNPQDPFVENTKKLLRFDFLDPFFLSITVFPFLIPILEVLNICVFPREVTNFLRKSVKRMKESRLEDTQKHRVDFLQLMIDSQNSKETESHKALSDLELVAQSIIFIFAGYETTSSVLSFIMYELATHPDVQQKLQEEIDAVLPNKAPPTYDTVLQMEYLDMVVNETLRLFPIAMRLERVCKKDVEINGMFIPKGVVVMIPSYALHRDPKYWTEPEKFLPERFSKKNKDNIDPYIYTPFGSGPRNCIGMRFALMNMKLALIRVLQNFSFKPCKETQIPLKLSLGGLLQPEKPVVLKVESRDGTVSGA
smiles,measurement,setting,value
CN[C@H](CNc1cc(F)c(S(=O)(=O)Nc2ncc(F)s2)cc1Cl)CC(C)(C)C.Cl,CLint scaled,[1],200 mL/min/kg
same,IC50,"[2]; Mus musculus, C57BL/6J",4.08 µM
same,IC90,[2]; time 1.75 hrs,6.04 µM
same,Ratio IC50,[3],60
same,CLint scaled,[4],610 mL/min/kg
same,efflux ratio,[5],> 14
same,concentration at 1.25 h,[6],0.005 µM
same,half-life,[7],2.5 h
same,Ratio IC50,[8],>390
same,half-life,[9],1.3 h
same,IC50,[10],0.31 µM
same,Vd,[11],0.3 L/kg
same,concentration at 1.75 h,[12],3.27 µM
same,fraction unbound,[13],0.02
same,Vd,[14],0.8 L/kg
same,IC50,[15],28 µM
same,pKa,[16],9
same,IC50,[17],0.3 µM
same,half-life,[18],6 h
same,clearance,[19],4.5 mL/min/kg
same,clearance,[20],11 mL/min/kg
same,clearance,[21],29 mL/min/kg
same,IC90 at 5 min,[22],3.6 µM
same,IC50,[23],> 50 µM
same,efflux ratio,[24],4.9
same,Vd,[25],2.1 L/kg
same,EC50,[26],10 µM
same,IC50,[27],20 µM
same,solubility kinetic,[28],170 µM
same,concentration at 1.25 h,[29],4.9 µM
same,Cp(f),[30],1.5 µM
same,concentration at 1.25 h,[31],0.1 µM
same,IC90,[32],0.22 µM
same,IC50,[33],18.7 µM
same,bioavailability,[34],25%
same,EC90,[35],0.36 µM
same,fraction unbound,[36],0.06
same,fraction unbound,[37],0.02
same,bioavailability,[38],100%
same,concentration at 1.75 h,[39],8.86 µM
same,solubility kinetic,[40],148 µM
same,bioavailability,[41],2%
same,Papp,[42],8 ×10⁻⁶ cm/s
same,concentration at 1.75 h,[43],6.64 µM
same,logD,[44],1.7
same,pKa,[45],5.4
same,Emax,[46],80%
same,CL,[47],1670 mL/min/kg
O=S(=O)(Nc1nccs1)c1cc(Cl)c(NCC2CCCN2)cc1F (stereo in doubt; 7),IC50,[17]; hek293,> 34 µM
same,IC50,[33]; hek293,> 34 µM
CC1(CNc2cc(F)c(S(=O)(=O)Nc3nccs3)cc2Cl)CCCN1 (stereo in doubt; 4),IC50,[17],2.97 µM
same,IC50,[33],2.08 µM
CC1(CNc2cc(F)c(S(=O)(=O)Nc3nccs3)cc2Cl)CCCN1 (stereo in doubt; 5),IC50,[17],0.9 µM
same,IC50,[33],0.86 µM
O=S(=O)(Nc1nccs1)c1cc(Cl)c(NCC2CCCN2)cc1F (stereo in doubt; 6),IC50,[17],> 34 µM
same,IC50,[33],> 34 µM
CN[C@H](CNc1cc(F)c(S(=O)(=O)Nc2ncc(F)s2)cc1Cl)Cc1ccccc1,IC50,[17],0.4 µM
same,IC50,[33],> 34 µM
same,Papp,[42],8 ×10⁻⁶ cm/s
same,CL,[47],3020 mL/min/kg
N[C@H](CNc1cc(F)c(S(=O)(=O)Nc2nccs2)cc1Cl)Cc1ccccc1,IC50,[17],> 34 µM
same,IC50,[33],> 34 µM
CN[C@H](CNc1cc(F)c(S(=O)(=O)Nc2ncc(F)s2)cc1Cl)CC1CCC1,IC50,[17],1.78 µM
same,IC50,[33],> 34 µM
same,Papp,[42],5 ×10⁻⁶ cm/s
same,CL,[47],8090 mL/min/kg
CN(C)[C@H](CNc1cc(F)c(S(=O)(=O)Nc2nccs2)cc1Cl)Cc1ccccc1,IC50,[17],0.85 µM
same,IC50,[33],> 34 µM
CN[C@H](CNc1cc(F)c(S(=O)(=O)Nc2nccs2)cc1Cl)Cc1ccccc1,IC50,[17],0.24 µM
same,IC50,[33],> 34 µM
same,Papp,[42],10 ×10⁻⁶ cm/s
same,CL,[47],4820 mL/min/kg
CN[C@H](CNc1cc(F)c(S(=O)(=O)Nc2ncc(F)s2)cc1Cl)CC1(C)CC1,IC50,[17],0.72 µM
same,IC50,[33],> 34 µM
same,Papp,[42],7 ×10⁻⁶ cm/s
same,CL,[47],830 mL/min/kg
CNC(C)(CNc1cc(F)c(S(=O)(=O)Nc2nccs2)cc1Cl)Cc1ccccc1 (stereo in doubt; 9),IC50,[17],> 34 µM
same,IC50,[33],> 34 µM
CNC(C)(CNc1cc(F)c(S(=O)(=O)Nc2nccs2)cc1Cl)Cc1ccccc1 (stereo in doubt; 10),IC50,[17],1.14 µM
same,IC50,[33]; hek293,> 34 µM
O=S(=O)(Nc1nccs1)c1cc(Cl)c(NCC2(Cc3ccccc3)CCCN2)cc1F (configuration not stated),IC50,[17],0.025 µM
same,IC50,[33],0.42 µM
same,Papp,[42],13 ×10⁻⁶ cm/s
same,CL,[47],5830 mL/min/kg
CN[C@H](CNc1cc(F)c(S(=O)(=O)Nc2ncc(F)s2)cc1Cl)CC12CC(C1)C2,IC50,[17],0.12 µM
same,IC50,[33],> 34 µM
same,Papp,[42],10 ×10⁻⁶ cm/s
same,CL,[47],2300 mL/min/kg
CN[C@H](CNc1cc(F)c(S(=O)(=O)Nc2ncns2)cc1Cl)Cc1ccccc1,IC50,[17],1.09 µM
same,IC50,[33],> 34 µM
CN[C@H](CNc1cc(F)c(S(=O)(=O)Nc2ncc(F)s2)cc1Cl)CC1CC1,IC50,[17],5.54 µM
same,IC50,[33],> 34 µM
same,Papp,[42],3 ×10⁻⁶ cm/s
same,CL,[47],380 mL/min/kg
CN[C@H](CNc1cc(F)c(S(=O)(=O)Nc2ncc(F)s2)cc1Cl)C[Si](C)(C)C,IC50,[17],0.044 µM
same,IC50,[33],3.13 µM
same,CL,[47],500 mL/min/kg
